{"source": "ChEMBL document CHEMBL3862011", "about": "“Neuroprotective effects of benzyloxy substituted small molecule monoamine oxidase B inhibitors in Parkinson's disease” (Bioorg Med Chem, 2016)", "key": {"[1]": {"test_system": "PC-12", "test": "Neuroprotective activity against 6-OHDA-induced apoptosis in rat PC12 cells assessed as early apoptotic cells at 10 uM after 24 hrs by 7-AAD/annexin V APC staining-based flow cytometric method (reference value: 42.1%)", "format": "functional"}, "[2]": {"test_system": "PC-12", "test": "Neuroprotective activity against 6-OHDA-induced apoptosis in rat PC12 cells assessed as necrotic cells at 10 uM after 24 hrs by 7-AAD/annexin V APC staining-based flow cytometric method (reference value: 0.6%)", "format": "functional"}, "[3]": {"test_system": "PC-12", "test": "Neuroprotective activity against 6-OHDA-induced apoptosis in rat PC12 cells assessed as late apoptotic cells at 40 uM after 24 hrs by 7-AAD/annexin V APC staining-based flow cytometric method (reference value: 4.4%)", "format": "functional"}, "[4]": {"test": "Cytotoxicity against rat PC12 cells assessed as cell survival at 100 uM after 24 hrs by MTT assay relative to control", "format": "toxicity, PC-12", "conditions": "read-out: Survival"}, "[5]": {"test_system": "Mus musculus", "test": "Acute toxicity in Kunming mouse assessed as abnormal changes in water consumption at 2000 mg/kg measured for 14 days", "format": "organism-based", "conditions": "in vivo, 336 h", "how_it_was_run": "(§1)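 Kunming mice (20 ± 2 g), 10 per group, vehicle control group; fasted overnight, single oral dose in 0.5% CMC-Na suspension. Observed continuously for 4 h, intermittently to 24 h, then occasionally to day 14 for behaviour, mortality, food and water intake and body weight; sacrificed under ether on day 14.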"}, "[6]": {"test_system": "PC-12", "test": "Neuroprotective activity against rotenone-induced apoptosis in rat PC12 cells assessed as early apoptotic cells at 10 uM after 24 hrs by 7-AAD/annexin V APC staining-based flow cytometric method (reference value: 2.2%)", "format": "functional"}, "[7]": {"test": "Neuroprotective activity against rotenone-induced toxicity in rat PC12 cells assessed as cell survival at 20 uM preincubated for 24 hrs followed by rotenone addition measured after 24 hrs by MTT assay relative to control", "format": "functional", "conditions": "PC-12, read-out: Survival", "how_it_was_run": "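PC12 cells seeded 5×10^3/well, after 24 h given compound at 20 μM for 24 h at 37 °C, then exposed to 6-OHDA (40 μM) or rotenone (1 μM) for 24 h. […] Mean ± SEM of three independent experiments.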"}, "[8]": {"test_system": "PC-12", "test": "Neuroprotective activity against 6-OHDA-induced apoptosis in rat PC12 cells assessed as early apoptotic cells at 5 uM after 24 hrs by 7-AAD/annexin V APC staining-based flow cytometric method (reference value: 42.1%)", "format": "functional"}, "[9]": {"test_system": "PC-12", "test": "Neuroprotective activity against rotenone-induced apoptosis in rat PC12 cells assessed as early apoptotic cells at 20 uM after 24 hrs by 7-AAD/annexin V APC staining-based flow cytometric method (reference value: 2.2%)", "format": "functional"}, "[10]": {"test": "Cytotoxicity against rat PC12 cells assessed as cell survival at 20 uM after 72 hrs by MTT assay relative to control", "format": "toxicity, PC-12", "conditions": "read-out: Survival"}, "[11]": {"test_system": "PC-12", "test": "Neuroprotective activity against 6-OHDA-induced apoptosis in rat PC12 cells assessed as viable cells at 40 uM after 24 hrs by 7-AAD/annexin V APC staining-based flow cytometric method (reference value: […])", "format": "functional", "conditions": "PC-12, 24 h, read-out: Activity"}, "[12]": {"test_system": "Mus musculus", "test": "Acute toxicity in Kunming mouse assessed as abnormal changes in food consumption at 2000 mg/kg measured for 14 days", "format": "organism-based", "conditions": "in vivo, 336 h", "how_it_was_run": "as §1"}, "[13]": {"test": "in vitro", "conditions": "PAMPA"}, "[14]": {"test_system": "PC-12", "test": "Neuroprotective activity against 6-OHDA-induced apoptosis in rat PC12 cells assessed as decrease in nuclear fragmentation at 20 uM after 24 hrs by Hoechst 33258 staining-based fluorescent inverted microscopic method", "format": "functional, cell-based", "how_it_was_run": "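PC12 cells exposed to 6-OHDA or rotenone with test treatment were stained with Hoechst 33258 for 30 min, mounted on glass slides under cover slips, and examined by fluorescent inverted microscopy.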"}, "[15]": {"test_system": "PC-12", "test": "Neuroprotective activity against rotenone-induced apoptosis in rat PC12 cells assessed as viable cells at 10 uM after 24 hrs by 7-AAD/annexin V APC staining-based flow cytometric method (reference value: 39.3%)", "format": "functional", "conditions": "PC-12, 24 h, read-out: Activity"}, "[16]": {"test_system": "PC-12", "test": "Neuroprotective activity against 6-OHDA-induced apoptosis in rat PC12 cells assessed as viable cells at 20 uM after 24 hrs by 7-AAD/annexin V APC staining-based flow cytometric method (reference value: […])", "format": "functional", "conditions": "PC-12, 24 h, read-out: Activity"}, "[17]": {"test_system": "PC-12", "test": "Neuroprotective activity against rotenone-induced apoptosis in rat PC12 cells assessed as viable cells at 20 uM after 24 hrs by 7-AAD/annexin V APC staining-based flow cytometric method (reference value: 39.3%)", "format": "functional", "conditions": "PC-12, 24 h, read-out: Activity"}, "[18]": {"test_system": "PC-12", "test": "Neuroprotective activity against 6-OHDA-induced apoptosis in rat PC12 cells assessed as necrotic cells at 5 uM after 24 hrs by 7-AAD/annexin V APC staining-based flow cytometric method (reference value: 0.6%)", "format": "functional"}, "[19]": {"test_system": "PC-12", "test": "Neuroprotective activity against 6-OHDA-induced apoptosis in rat PC12 cells assessed as early apoptotic cells at 40 uM after 24 hrs by 7-AAD/annexin V APC staining-based flow cytometric method (reference value: 42.1%)", "format": "functional"}, "[20]": {"test_system": "PC-12", "test": "Neuroprotective activity against 6-OHDA-induced apoptosis in rat PC12 cells assessed as viable cells at 10 uM after 24 hrs by 7-AAD/annexin V APC staining-based flow cytometric method (reference value: […])", "format": "functional", "conditions": "PC-12, 24 h, read-out: Activity"}, "[21]": {"test_system": "PC-12", "test": "Neuroprotective activity against 6-OHDA-induced apoptosis in rat PC12 cells assessed as late apoptotic cells at 5 uM after 24 hrs by 7-AAD/annexin V APC staining-based flow cytometric method (reference value: 4.4%)", "format": "functional"}, "[22]": {"test_system": "PC-12", "test": "Neuroprotective activity against rotenone-induced apoptosis in rat PC12 cells assessed as necrotic cells at 5 uM after 24 hrs by 7-AAD/annexin V APC staining-based flow cytometric method (reference value: 48.6%)", "format": "functional"}, "[23]": {"test_system": "PC-12", "test": "Neuroprotective activity against rotenone-induced apoptosis in rat PC12 cells assessed as late apoptotic cells at 20 uM after 24 hrs by 7-AAD/annexin V APC staining-based flow cytometric method (reference value: 9.9%)", "format": "functional"}, "[24]": {"test_system": "PC-12", "test": "Neuroprotective activity against rotenone-induced apoptosis in rat PC12 cells assessed as late apoptotic cells at 40 uM after 24 hrs by 7-AAD/annexin V APC staining-based flow cytometric method (reference value: 9.9%)", "format": "functional"}, "[25]": {"test_system": "PC-12", "test": "Neuroprotective activity against 6-OHDA-induced apoptosis in rat PC12 cells assessed as late apoptotic cells at 10 uM after 24 hrs by 7-AAD/annexin V APC staining-based flow cytometric method (reference value: 4.4%)", "format": "functional"}, "[26]": {"test_system": "PC-12", "test": "Neuroprotective activity against rotenone-induced reactive oxygen species accumulation in rat PC12 cells after 24 hrs by DCFH-DA probe-based flow cytometric method", "format": "functional, cell-based", "how_it_was_run": "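PC12 cells were seeded at 2×10^5 cells/well in six-well plates and cultured with or without various concentrations of test samples for 24 h. After washing, they were loaded with DCFH-DA for 30 min at 37 °C in the dark, washed and harvested. DCF fluorescence read by flow cytometry (ex 488/em 525 nm), reported as mean fluorescence intensity.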"}}, "note": "The source made the active and inactive calls. No cut-off for these calls is given here."}
{"smiles": "O=C1CCOc2cc(OCc3ccc(F)cc3)ccc21", "values": [{"measurement": "Activity", "setting": "[1]", "value": 22, "unit": "%"}, {"measurement": "Activity", "setting": "[2]", "value": 4, "unit": "%"}, {"measurement": "Activity", "setting": "[3]", "value": 0.2, "unit": "%"}, {"measurement": "viability at 24 h, 100 µM", "setting": "[4]", "value": 93.1, "unit": "%"}, {"measurement": "Activity", "setting": "[5]", "value": "Non-Toxic"}, {"measurement": "Activity", "setting": "[6]", "value": 5, "unit": "%"}, {"measurement": "viability at 20 µM", "setting": "[7]", "value": 126, "unit": "%"}, {"measurement": "Activity", "setting": "[8]", "value": 25.1, "unit": "%"}, {"measurement": "Activity", "setting": "[9]", "value": 2.5, "unit": "%"}, {"measurement": "viability at 72 h, 20 µM", "setting": "[10]", "value": 94.5, "unit": "%"}, {"measurement": "viability at 40 µM", "setting": "[11]", "value": 90.8, "unit": "%"}, {"measurement": "Activity", "setting": "[12]", "value": "Non-Toxic"}, {"measurement": "Papp at 16 h, 100 ug/ml", "setting": "[13]", "value": 14.3, "unit": "×10⁻⁶ cm/s"}, {"measurement": "Activity", "setting": "[14]", "value": "Active"}, {"measurement": "viability at 10 µM", "setting": "[15]", "value": 48, "unit": "%"}, {"measurement": "viability at 20 µM", "setting": "[16]", "value": 87.8, "unit": "%"}, {"measurement": "viability at 20 µM", "setting": "[17]", "value": 57.8, "unit": "%"}, {"measurement": "Activity", "setting": "[18]", "value": 3.8, "unit": "%"}, {"measurement": "Activity", "setting": "[19]", "value": 7, "unit": "%"}, {"measurement": "viability at 10 µM", "setting": "[20]", "value": 70.7, "unit": "%"}, {"measurement": "Activity", "setting": "[21]", "value": 1.8, "unit": "%"}, {"measurement": "Activity", "setting": "[22]", "value": 33.2, "unit": "%"}, {"measurement": "Activity", "setting": "[23]", "value": 9.5, "unit": "%"}, {"measurement": "Activity", "setting": "[24]", "value": 9.2, "unit": "%"}, {"measurement": "Activity", "setting": "[25]", "value": 3.3, "unit": "%"}, {"measurement": "Activity", "setting": "[26]", "value": "Dose-dependent effect"}]}
